Bioassay records as filed in PubChem BioAssay.
HCT116 bCat-KO – beta-catenin-lacking colon tumor cell growth suppression | HCT116 beta-catenin knockout viability, CellTiter-Glo, 60 h; active compounds read low | viability, % at 10 µM | hit rate 1.5% among 140,000 | AID 818;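 active means viability at or under a set limit, the compound median less 4 SD, cut at about 6% in these data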;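 further: 0% = Hyamine 1622 control at 20 µM and 100% = untreated cell control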
Fibroblast inh – blocks proliferation of human lung fibroblasts. viability, % at 10 µM. LL 47 human lung fibroblast viability, ATP luminescence; active compounds read low. hit rate 1.1% among 85,000;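 active means viability at or below 50% in the single dose screen; inactive means viability above 50%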;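 further: compound exposure lasted 72 h before the ATP readout; 100% = median luminescence of untreated cell-only wells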
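Times – overnight cell rest, 72 h compound treatment at 37 °C · Test system – human lung fibroblast line LL 47, low passage · Amount – 1,150 cells in each well · Controls – cell-only wells, no compound · Doses – 0.1% DMSO in all compound wells · Measured by – CellTiter-Glo luminescence · Buffer or medium – IMEM plus 15% FBS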
HUVEC inhibit – human endothelial cell proliferation inhibition; viability, % at 10 µM (by protocol); AID 648; HUVEC proliferation, CellTiter-Glo luminescence, 72 h; active compounds read low; hit rate 1.1% among 86,000;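 active means viability at or below 30%; inactive means viability above 30%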;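 further: 100% = median luminescence of DMSO-only cell control wells on each plate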
Candida biofilm – kills Candida albicans biofilms. C. albicans biofilm + clotrimazole, Alamar Blue. inhibition, % at 6 µM. hit rate 0.14% among 85,000;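 active means inhibition above 20%; inactive means inhibition below 20%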;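 further: preformed 24 hr biofilms exposed to compound for 48 hr; 0% = biofilm without compound and 100% = blank killed by clotrimazole plus chlorhexidine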
HCT116 PTEN-null – suppresses growth of cells with PTEN deletion; viability, % at 10 µM; HCT116 PTEN-null viability, CellTiter-Glo, 60 h; active compounds read low; hit rate 1.2% among 140,000;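 active means viability at or below a set limit, 4 SD under the median of all tested compounds, cut at about 3.7% in these data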;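 further: PTEN knockout HCT116 line with beta catenin targeted HCT116 as companion control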
H69AR inhibit – blocks growth of human H69AR lung tumor cells | H69AR lung tumor viability, ATP luminescence, 72 h; active compounds read low | viability, % at 10 µM | hit rate 6% among 85,000 | AID 598;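 active means viability at or below 40%; inactive means viability above 40%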;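 further: multidrug resistant small cell line overexpressing MRP-1 efflux transporter; 100% = mean luminescence of untreated control wells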
Active calls of the source: *; nt = no result shown. The sample as a whole holds a higher share of hits than the screen did.

SMILES	HCT116 bCat-KO	Fibroblast inh	HUVEC inhibit	Candida biofilm	HCT116 PTEN-null	H69AR inhibit
CCOC(=O)c1c(NCC2CCCO2)c2ccccc2[nH]c1=O (stereo not given)	104	100	97	7	92	102
CC(=O)c1c(C)n(-c2ccccc2)c2ccc(O)cc12	95	96	71	-1	92	63
C=CCn1c(SCC(=O)NCCC2=CCCCC2)nc2ccc(Cl)cc2c1=O	55	nt	nt	nt	56	nt
O=C(O)c1cn(C2CC2)c2cc(N3CCOCC3)c(F)cc2c1=O	nt	86	94	10	nt	73
CCSc1nc(-c2ccccc2)c2cc(Cl)ccc2n1	84	nt	nt	nt	85	nt
O=C(CCn1c(=O)c2ccccc2n(Cc2ccccc2)c1=O)NCc1ccc2c(c1)OCO2	104	103	94	-2	102	90
CSc1nc(N)nc(SCCS(=O)(=O)c2ccc(Cl)cc2)c1C#N	35	88	72	3	30	2.5*
C(=C\c1ccccc1)/CN1CCN(C(c2ccccc2)c2ccccc2)CC1	56	96	89	16	63	23*
O=[N+]([O-])c1ccc(-c2cnc(SC(c3ccccc3)c3ccccc3)[nH]2)cc1	3.9*	nt	nt	nt	23	nt
Cc1cccc(-n2c(O)c(C=Nc3ccc(O)cc3)c3ccccc3c2=O)n1	88	nt	nt	nt	82	nt
O=[N+]([O-])c1ccc(-c2cnc(SCc3ccccc3Cl)[nH]2)cc1	62	nt	nt	nt	53	nt
COc1ccc(OCc2nnc3n2N=C(c2ccc(OC)cc2)CS3)cc1	59	84	74	4	47	30*
COc1cc(-c2nnc(COc3ccc4ccccc4c3)o2)cc(OC)c1OC	81	95	88	4	89	70
CCOC(=O)c1c(C)c(C(=O)Nc2ccc(N(C)C)cc2)c(C)n1CC	21	57	54	4	21	19*
O=c1c(CN2CCN(c3ccccn3)CC2)coc2ccccc12	91	nt	nt	nt	97	nt
Cc1ccccc1Cn1c(=N)n(CC(=O)c2ccco2)c2ccccc21	48	90	108	4	50	59
CCOC(=O)c1cc2c(n(-c3ccccc3)c1=O)CC(C)(C)CC2=O	105	89	87	2	88	36*
CCNC(=S)N/N=C(\C)c1cccc([N+](=O)[O-])c1	107	nt	nt	nt	103	nt
COC(=O)c1ccc(COC(=O)CCc2nc(-c3ccccc3)c(-c3ccccc3)o2)cc1	75	98	95	3	78	83
Cc1ccc(C(=O)C(OC(=O)CNS(=O)(=O)c2ccccc2)c2ccccc2)cc1 (stereo not given)	87	nt	nt	nt	78	nt
Cc1ccc2c(c1)CCCN2C(=O)c1c(C)noc1C	101	87	78	-5	107	91
CCOc1ccccc1N(C(=O)CNC(=O)c1ccco1)C(C(=O)NC(C)(C)C)c1ccncc1 (stereo not given)	95	98	90	-2	96	95
CCOC(=O)/C(=N\Nc1ccc(Cl)cc1)c1csc(Nc2ccccc2)n1	14	nt	nt	nt	22	nt
Cc1ccccc1NC(=O)COC(=O)CN1C(=O)NC(C)(C)C1=O	100	97	88	4	109	105
CCOC(=O)Cn1c(=NC(=O)c2sc3ccccc3c2Cl)sc2cc(S(N)(=O)=O)ccc21	26	nt	nt	nt	2.8*	nt
SMILES	HCT116 bCat-KO	Fibroblast inh	HUVEC inhibit	Candida biofilm	HCT116 PTEN-null	H69AR inhibit
C/C(=N\NC(=O)C(c1ccccc1)c1ccccc1)c1ccccn1	4.3*	nt	nt	nt	5	nt
CC1(C)C(c2ccccc2)=[N+]([O-])CN1O	83	nt	96	8	89	34*
COc1ccc(-c2[nH]ncc2-c2cnn(-c3ccccc3)c2)c(O)c1	74	nt	nt	nt	75	nt
CC1CCCCN1CCNC(=O)c1cc2c(=O)n(C)c3ccccc3c2n1C (stereo not given)	37	91	84	3	36	85
N#C/C(=C\c1ccc(N2CCOCC2)o1)c1nc2ccccc2[nH]1	58	83	57	9	60	20*
CN1CCN(C(=O)CSc2nc(-c3cccs3)cc(-c3cccs3)c2C#N)CC1	3.1*	53	2.0*	1	4	5.4*
Cn1c(-c2c(N)n(CCCc3ccccc3)c3nc4ccccc4nc23)nc2ccccc21	53	91	73	8	43	23*
CCCCCn1c(=O)[nH]c2cc(C(=O)NCc3ccc4c(c3)OCO4)ccc2c1=O	85	89	59	-5	72	32*
COc1ccc(C(C(=O)NC2CCCC2)N(C(=O)c2ccoc2C)c2ccc(C)cc2)cc1 (stereo not given)	60	nt	nt	nt	57	nt
CCN(CC)c1ccc(C(=O)n2cnc3ccccc32)cc1	66	88	75	4	62	21*
COC(=O)C(Cc1cnc[nH]1)NC(=O)C1CCC(=O)N1 (stereo not given)	89	104	96	2	92	95
FC(F)(F)c1nc2ccccc2n2c(-c3ccc(Cl)cc3)nnc12	4.8*	nt	nt	nt	10	nt
CN(C)c1c([N+](=O)[O-])ncn1C	93	105	95	5	91	94
CCN(CC)c1ccc(/C=N/Nc2nc3ccccc3[nH]2)cc1	2.8*	nt	nt	nt	1.6*	nt
C=CCCCCCCCCC(=O)NNC1=CC(=O)CC(C)(C)C1	104	96	95	12	88	95
O=C(NC1CC1)C1CCCN1S(=O)(=O)c1ccc2ccccc2c1 (stereo not given)	99	95	78	8	106	18*
N#CC1=C(N)C(C#N)(C#N)C(c2cccnc2)C2CC(c3ccccc3)CC=C12 (stereo not given)	83	44*	5.9*	15	82	1.6*
Cc1cc(Nc2nc3ccccc3nc2Cl)n(-c2ccccc2)n1	21	78	47	0	15	36*
Cc1ccc2oc3c(c(=O)c2c1)C(c1cccc(Br)c1)N(Cc1ccco1)C3=O (stereo not given)	56	11*	56	nt	28	3.1*
CCCCN(CC)S(=O)(=O)c1ccc(C(=O)Nc2nnc(-c3cccs3)o2)cc1	16	62	5.0*	9	17	35*
CCc1ccccc1NC(=O)CSc1nnc([C@@H]2CCCN2C(=O)OC(C)(C)C)o1	65	95	95	7	68	2.1*
Cc1nc2cc(NS(=O)(=O)c3c(C)c(C)cc(C)c3C)ccc2s1	37	88	98	11	52	51
Cc1ccnc(NC(=O)CN(C)S(=O)(=O)c2cccc3nsnc23)c1	99	98	94	2	107	75
CCOC(=O)CC(NS(=O)(=O)c1ccc(OC)c(C)c1)c1cccc([N+](=O)[O-])c1 (stereo not given)	93	nt	nt	nt	96	nt
COc1cccc(N2CCN(c3ncnc4c3[nH]c3ccc(F)cc34)CC2C)c1 (stereo not given)	2.0*	1.9*	2.3*	7	1.6*	4.0*
SMILES	HCT116 bCat-KO	Fibroblast inh	HUVEC inhibit	Candida biofilm	HCT116 PTEN-null	H69AR inhibit
COc1ccc(CCN2C(=O)C3C4C=CC(C3C2=O)C2C(=O)N(CCc3ccc(OC)c(OC)c3)C(=O)C42)cc1OC (stereo not given)	53	103	96	-6	56	40*
Cc1oc(-c2ccccc2)cc1C(=O)Nc1cccc2ccccc12	88	100	98	4	92	34*
CCc1ccccc1NC(=O)/C(=C/c1ccco1)c1ccccc1	82	93	76	67*	86	84
CC1C/C(=N/O)C(C)CN1 (stereo not given)	111	96	113	-6	118	106
C=CCOc1ccc(C2OC34CCCCC3C(C#N)(C#N)C2(C#N)C(=N)O4)cc1 (stereo not given)	103	89	77	8	113	13*
Cc1ccc(C(=O)/C=C/c2ccc3c(c2)OCO3)o1	7	nt	nt	nt	10	nt
CC1=C(C(=O)Nc2cccc(F)c2)C(c2ccsc2)C2=C(CC(C)(C)CC2=O)N1 (stereo not given)	15	nt	nt	nt	13	nt
